The values that follow come from ChEMBL document CHEMBL4196022, “Alkynyl-containing phenylthiazoles: Systemically active antibacterial agents effective against methicillin-resistant Staphylococcus aureus (MRSA)” (Eur J Med Chem, 2018).

Data set [1] has as its system Staphylococcus aureus. Briefly: Antibacterial activity against methicillin-resistant Staphylococcus aureus USA300 in Balb/c mouse skin infection model assessed as reduction in bacterial burden in wounded skin area at 2% administered topically twice daily for 5 consecutive days measured 12 hrs post last dose relative to control. The class given is functional. Set-up: scale not given: the % may be the effect or the level left. The method in brief: (§1)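 Female Balb/c mice, 8 weeks old, n=5 per group. Intradermal injection of 40 μL of 1.32×10^9 CFU/mL USA300; a wound formed by ~66 h. Treated topically with a 2% suspension in petroleum jelly twice daily for 5 days; the vehicle group served as control. Wounds excised 12 h after the last dose, homogenized in PBS and plated on mannitol salt agar; sites also observed for redness and swelling.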

For data set [2], the system named is Mus musculus. Briefly: Induction of inflammation in Balb/c mouse infected with methicillin-resistant Staphylococcus aureus USA300 assessed as redness around wounded skin area at 2% administered topically twice daily for 5 consecutive days measured 12 hrs post last dose relative to control. The conditions noted are these: in vivo, topical_or_ocular. It counts as organism-based. A digest of the protocol: as §1

The subject of data set [3] is Mus musculus. Briefly: Induction of inflammation in Balb/c mouse infected with methicillin-resistant Staphylococcus aureus USA300 assessed as swelling around wounded skin area at 2% administered topically twice daily for 5 consecutive days measured 12 hrs post last dose. The class given is organism-based. The note with it: in vivo, topical_or_ocular. The method in brief: as §1

The subject of data set [4] is Mus musculus. Briefly: Toxicity in wounded skin area of Balb/c mouse infected with methicillin-resistant Staphylococcus aureus USA300 at 2% administered topically twice daily for 5 consecutive days measured 12 hrs post last dose. It counts as organism-based. The note with it: in vivo, topical_or_ocular. A digest of the protocol: as §1
Data set [5] addresses T1, Undecaprenyl-diphosphatase (Escherichia coli (strain K12), UniProt P60932).
T1 sequence (P60932 whole entry): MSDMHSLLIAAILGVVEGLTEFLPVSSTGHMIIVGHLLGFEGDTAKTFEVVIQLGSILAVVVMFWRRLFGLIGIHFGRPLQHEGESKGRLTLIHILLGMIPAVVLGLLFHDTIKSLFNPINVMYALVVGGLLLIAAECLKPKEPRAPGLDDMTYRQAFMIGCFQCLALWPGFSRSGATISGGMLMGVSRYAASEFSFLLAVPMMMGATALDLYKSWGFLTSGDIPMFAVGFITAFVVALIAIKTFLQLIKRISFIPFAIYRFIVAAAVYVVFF
Briefly: Inhibition of Escherichia coli UPPP expressed in Escherichia coli C41(DE3) using FPP as substrate preincubated for 15 mins followed by substrate addition measured after 20 mins by malachite green assay.

For data set [6], the system named is Staphylococcus aureus. Briefly: Antibacterial activity against methicillin-resistant Staphylococcus aureus NRS107 after 20 hrs by broth microdilution assay. It counts as functional. The conditions noted are these: NRS107, 20 h. The method in brief: (§2)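 Broth microdilution per CLSI in cation-adjusted Mueller Hinton broth. Compounds serially diluted, in triplicate. Incubation at 37 °C for at least 20 hours. MIC taken as the lowest concentration with no visible bacterial growth.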
A general note: In broth dilution the organism is exposed to a series of concentrations in liquid medium.

In data set [7] the test system is Staphylococcus aureus. Briefly: Antibacterial activity against methicillin-resistant Staphylococcus aureus USA300 after 20 hrs by broth microdilution assay. It counts as functional. The conditions noted are these: USA300, 20 h. A digest of the protocol:
as §2

For data set [8], the system named is Staphylococcus aureus. Briefly: Bactericidal activity against methicillin-resistant Staphylococcus aureus USA300 up to 18 hrs by broth microdilution assay. It counts as functional. The note with it: USA300, 18 h, read-out: MBC99.9.
Data set [9] concerns Staphylococcus aureus. Briefly: Bactericidal activity against methicillin-resistant Staphylococcus aureus NRS107 up to 18 hrs by broth microdilution assay. The class given is functional. The note with it: NRS107, 18 h, read-out: MBC99.9.
Data set [10] concerns Staphylococcus aureus. Briefly: Antibacterial activity against methicillin-resistant Staphylococcus aureus NRS119 after 20 hrs by broth microdilution assay. The note with it: NRS119, 20 h. The class given is functional. A digest of the protocol:
as §2

For data set [11], the system named is Staphylococcus aureus. Briefly: Bactericidal activity against methicillin-resistant Staphylococcus aureus NRS119 up to 18 hrs by broth microdilution assay. It counts as functional. The note with it: NRS119, 18 h, read-out: MBC99.9.
In data set [12] the test system is Staphylococcus aureus. Briefly: Antibacterial activity against vancomycin-resistant Staphylococcus aureus VRS10 after 20 hrs by broth microdilution assay. The note with it: VRS10, 20 h. The class given is functional. The method in brief:
as §2

Data set [13] concerns Staphylococcus aureus. Briefly: Bactericidal activity against methicillin resistant vancomycin-resistant Staphylococcus aureus VRS10 up to 18 hrs by broth microdilution assay. It counts as functional. The note with it: VRS10, 18 h, read-out: MBC99.9.
The test system of data set [14] is Staphylococcus aureus. Briefly: Antibacterial activity against vancomycin-resistant Staphylococcus aureus VRS11a after 20 hrs by broth microdilution assay. It counts as functional. The method in brief: as §2
For data set [15], the system named is Staphylococcus aureus. Briefly: Antibacterial activity against vancomycin-resistant Staphylococcus aureus VRS12 after 20 hrs by broth microdilution assay. The class given is functional. The note with it: VRS12, 20 h. The method in brief:
as §2

Data set [16] relates to Staphylococcus aureus. Briefly: Bactericidal activity against methicillin resistant vancomycin-resistant Staphylococcus aureus VRS12 up to 18 hrs by broth microdilution assay. The note with it: VRS12, 18 h, read-out: MBC99.9. The class given is functional. The method in brief:
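MBC set up from the MIC plates. Aliquots from wells with no growth spotted onto tryptic soy agar and incubated at 37 °C for at least 18 hours. MBC taken as the lowest concentration giving 99.9% inhibition of bacterial growth.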

Data set [17] has as its system Staphylococcus aureus. Briefly: Potency index, ratio of vancomycin MIC to compound MIC for antibacterial activity against vancomycin-resistant Staphylococcus aureus VRS10. The class given is functional.
The test system of data set [18] is Staphylococcus aureus. Briefly: Potency index, ratio of vancomycin MIC to compound MIC for antibacterial activity against vancomycin-resistant Staphylococcus aureus VRS11a. The class given is functional.
Data set [19] concerns Staphylococcus aureus. Briefly: Potency index, ratio of vancomycin MIC to compound MIC for antibacterial activity against vancomycin-resistant Staphylococcus aureus VRS12. It counts as functional.
For data set [20], the system named is Staphylococcus aureus. Briefly: Ratio of MBC to MIC for methicillin-resistant Staphylococcus aureus USA300. It counts as functional. The conditions noted are these: read-out: Ratio. The method in brief:
(§3)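 MBC/MIC ratio. […] MBC by plating no-growth wells onto tryptic soy agar at 37 °C for at least 18 h; taken as the concentration giving 99.9% growth inhibition.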

In data set [21] the test system is Staphylococcus aureus. Briefly: Ratio of MBC to MIC for methicillin-resistant Staphylococcus aureus NRS107. The class given is functional. A digest of the protocol:
as §3

Data set [22] has as its system Staphylococcus aureus. Briefly: Ratio of MBC to MIC for methicillin-resistant Staphylococcus aureus NRS119. The class given is functional. A digest of the protocol: as §3
Data set [23] has as its system Staphylococcus aureus. Briefly: Ratio of MBC to MIC for vancomycin-resistant Staphylococcus aureus VRS10. It counts as functional. The method in brief:
as §3

For data set [24], the system named is Staphylococcus aureus. Briefly: Ratio of MBC to MIC for vancomycin-resistant Staphylococcus aureus VRS11a. The class given is functional. The method in brief: as §3
Data set [25] concerns Staphylococcus aureus. Briefly: Ratio of MBC to MIC for vancomycin-resistant Staphylococcus aureus VRS12. The class given is functional. The method in brief: as §3
The test system of data set [26] is Staphylococcus aureus. Briefly: Bactericidal activity against methicillin-resistant Staphylococcus aureus NRS123 (USA400) at 4 times MIC after 24 hrs by time kill assay. The class given is functional, organism-based.
Data set [27] has as its system J774. Briefly: Cytotoxicity against mouse J774 cells assessed as reduction in cell viability up to 16 ug/ml after 24 hrs by MTS assay. It counts as cell-based. The conditions noted are these: j774, 24 h. A digest of the protocol:
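J774 murine macrophages were grown in DMEM with 10% FBS at 37 °C, 5% CO2. Compounds were tested at 8, 16 and 32 μg/mL in triplicate for 24 h, with a DMSO-matched control. MTS was added for 4 h and absorbance read at 490 nm. Viability is given as % of DMSO control (mean ± SD); Student t-test with Holm-Sidak test.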

The test system of data set [28] is Staphylococcus aureus. Briefly: Antibacterial activity against methicillin-resistant Staphylococcus aureus NRS123 (USA400) infected in mouse J774 cells at 16 ug/ml after 24 hrs. It counts as functional, organism-based. A digest of the protocol: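 J774 macrophages grown in DMEM with 10% FBS at 37 °C, 5% CO2. Infected with USA400 at MOI ~100:1 for 1 h, then washed with gentamicin 50 μg/mL. Treated in triplicate wells for 24 h, washed with gentamicin again and lysed with 0.1% Triton X-100. Lysate plated on tryptic soy agar for 18–22 h; CFU/mL counted.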

Data set [29] relates to HRT-18 cell line. Briefly: Cytotoxicity against human HRT18 cells assessed as reduction in cell viability up to 32 ug/ml after 2 hrs by MTS assay. The class given is cell-based. The note with it: hrt-18, 2 h.
Data set [30] in a line: Selectivity index, ratio of toxic concentration for human HRT18 cells to MIC for methicillin-resistant Staphylococcus aureus. The class given is toxicity. The conditions noted are these: read-out: Selectivity Index.
Data set [31] deals with Staphylococcus aureus. Briefly: Bactericidal activity against methicillin-resistant Staphylococcus aureus USA300 at 4 times MIC after 24 hrs by time kill assay. It counts as functional, organism-based.

In brackets after ≈: the same amount, converted by molar mass. Activity calls are given as the source filed them. The calls are words filed in the database; no cut-off is given here. Positions of bridges follow the written chain, without caps; N, C: chain ends. Non-standard residues stand in square brackets, D forms with d. Residues, ends and D or L forms follow the SMILES beside them. *: point of attachment. Ileψ(thiazoline)Cys = CC[C@H](C)[C@H](N)C1=N[C@H](C(=O)*)CS1; dOrn = NCCC[C@@H](N)C(=O)O

For `CC(=O)O[C@H]1C[C@@]2(C)[C@@H](C[C@@H](O)[C@H]3[C@@]4(C)CC[C@@H](O)[C@@H](C)[C@@H]4CC[C@@]32C)/C1=C(\CCC=C(C)C)C(=O)O` [FUSIDIC ACID], the Activity in [1] was 78%; in data set [2] it was “Non-Toxic”; in [3] it was “Non-Toxic”; in [4], “Non-Toxic”.
As usually defined, the IC50 is the midpoint of a concentration-inhibition curve. The compound `CC[C@H](C)[C@H](N)C1=N[C@H](C(=O)N[C@@H](CC(C)C)C(=O)N[C@H](CCC(=O)O)C(=O)N[C@H](C(=O)N[C@H]2CCCCNC(=O)[C@H](CC(N)=O)NC(=O)[C@@H](CC(=O)O)NC(=O)[C@H](Cc3cnc[nH]3)NC(=O)[C@@H](Cc3ccccc3)NC(=O)[C@H]([C@@H](C)CC)NC(=O)[C@@H](CCCN)NC2=O)[C@@H](C)CC)CS1` [BACITRACIN] ({Ileψ(thiazoline)Cys}-L[dE]IK[dOrn]I[dF]H[dD]N; lactam 4-C) displayed an IC50 in data set [5] of 5.6 µM.
In general, MIC refers to the lowest concentration found to suppress growth. Turning to `CCCC#Cc1ccc(-c2nc(C)c(/C(C)=N/NC(=N)N)s2)cc1`, the MIC in [6] was 1 µg/mL (≈ 2.95 µM); in [7] it was 1 µg/mL (≈ 2.95 µM); in data set [10], 1 µg/mL (≈ 2.95 µM); in data set [12], 1 µg/mL (≈ 2.95 µM); in data set [14], at most 0.5 µg/mL; in data set [15], 1 µg/mL (≈ 2.95 µM). Also, the MBC in [8] was determined as 8 µg/mL (≈ 23.6 µM); in data set [9], 1 µg/mL (≈ 2.95 µM); in data set [11], 1 µg/mL (≈ 2.95 µM); in data set [13], 2 µg/mL (≈ 5.89 µM); in data set [16], 1 µg/mL (≈ 2.95 µM). The Ratio is above 100 in data set [17]; above 100 in [18]; 16 in data set [19]; 8 in data set [20]; “<=3” in data set [21]; “<=3” in data set [22]. Moreover, the Ratio result in [23], in [24] and in data set [25] was “<=3” throughout. For the same compound, the result in data set [26], in data set [28] and in [31] was Active. Moreover, the Activity result in data set [27] and in data set [29] was “Non-Toxic” each time. The selectivity ratio in [30] was in the range of 7 to 31.
